DNMT1 inh = DNMT1 (human) enzyme inhibition; DNMT1 molecular beacon, Hinp1I cleavage, fluorescence; inhibition (reported as % activation of signal), % at 10 µM; 360,000 tested, 0.83% active; AID 588458; in the data active means inhibition above about 50%
STEP inh = STEP (human) phosphatase inhibition; P54829; recombinant STEP, OMFP fluorogenic substrate, fluorescence; AID 588621; inhibition, % at 20 µM; 360,000 tested, 0.25% active;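 active means inhibition at 20 µM, scaled per plate between control wells, above about 37%, limit read from the data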;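 further: 0% = DMSO with enzyme and substrate and 100% = substrate only without enzyme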
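Test system: STEP tyrosine phosphatase / Reagent: OMFP at 25 µM / Doses: 20 µM, 1% DMSO / Read-out: percent inhibition scaled to no-enzyme and uninhibited-enzyme controls, plate-pattern corrected / Detection: FITC-channel fluorescence of OMFP product / Medium: Bis-Tris buffer pH 6.0, 2.5 mM DTT, 0.005% Tween 20 / Schedule: 20 min at room temperature, dark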
LMPTP block = blocks human LMPTP phosphatase | recombinant LMPTP-A, OMFP fluorogenic substrate, fluorescence intensity | 360,000 tested, 0.22% active | inhibition, % at 20 µM | P24666;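 active means compounds that cut the enzyme signal by at least half of the control window in the single-dose screen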;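 further: plate controls were DMSO wells with enzyme plus substrate for no effect and substrate without enzyme for full effect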
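Test system: LMPTP-A, protein tyrosine phosphatase of low molecular weight; Input: 0.625 nM enzyme; Incubation: 50 min dark incubation at room temperature; Signal: endpoint fluorescence intensity from OMFP dephosphorylation; Read-out basis: % inhibition versus control wells.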
Scp1 inh = Scp-1 (human) phosphatase inhibition. 340,000 tested, 0.88% active. Recombinant Scp1, phosphopeptide, malachite green phosphate absorbance. inhibition, % at 20 µM. AID 493091. Q9GZU7;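 active means inhibition above about 50% at 20 µM, limit read from the data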;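 further: plate controls were DMSO wells with enzyme for no effect and wells lacking enzyme for full effect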
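assay system = SCP-1 phosphatase catalytic domain, residues 76-261 | buffer or medium = 50 mM Tris acetate pH 5.5, 0.005% Tween-20, 10 mM MgCl2 | incubation = enzyme reaction 45 min at room temperature, colour 5 min, stabilisation 30 min | signal = Phosphate-binding colour reagent, absorbance read at 630 nm | measure = % inhibition at 20 µM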
HKDC1 inhibitor = inhibitors of human hexokinase HKDC1 | Q2TB90 | recombinant HKDC1, G6PDH/diaphorase resazurin coupled fluorescence | inhibition, % at 20 µM | 340,000 tested, 0.16% active;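 active means inhibition above about 35% when tested at 20 µM, limit read from the data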;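 further: plate controls were DMSO wells with enzyme for no effect and DMSO wells lacking enzyme for full effect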
Target sequence (Q2TB90 whole entry, looked up): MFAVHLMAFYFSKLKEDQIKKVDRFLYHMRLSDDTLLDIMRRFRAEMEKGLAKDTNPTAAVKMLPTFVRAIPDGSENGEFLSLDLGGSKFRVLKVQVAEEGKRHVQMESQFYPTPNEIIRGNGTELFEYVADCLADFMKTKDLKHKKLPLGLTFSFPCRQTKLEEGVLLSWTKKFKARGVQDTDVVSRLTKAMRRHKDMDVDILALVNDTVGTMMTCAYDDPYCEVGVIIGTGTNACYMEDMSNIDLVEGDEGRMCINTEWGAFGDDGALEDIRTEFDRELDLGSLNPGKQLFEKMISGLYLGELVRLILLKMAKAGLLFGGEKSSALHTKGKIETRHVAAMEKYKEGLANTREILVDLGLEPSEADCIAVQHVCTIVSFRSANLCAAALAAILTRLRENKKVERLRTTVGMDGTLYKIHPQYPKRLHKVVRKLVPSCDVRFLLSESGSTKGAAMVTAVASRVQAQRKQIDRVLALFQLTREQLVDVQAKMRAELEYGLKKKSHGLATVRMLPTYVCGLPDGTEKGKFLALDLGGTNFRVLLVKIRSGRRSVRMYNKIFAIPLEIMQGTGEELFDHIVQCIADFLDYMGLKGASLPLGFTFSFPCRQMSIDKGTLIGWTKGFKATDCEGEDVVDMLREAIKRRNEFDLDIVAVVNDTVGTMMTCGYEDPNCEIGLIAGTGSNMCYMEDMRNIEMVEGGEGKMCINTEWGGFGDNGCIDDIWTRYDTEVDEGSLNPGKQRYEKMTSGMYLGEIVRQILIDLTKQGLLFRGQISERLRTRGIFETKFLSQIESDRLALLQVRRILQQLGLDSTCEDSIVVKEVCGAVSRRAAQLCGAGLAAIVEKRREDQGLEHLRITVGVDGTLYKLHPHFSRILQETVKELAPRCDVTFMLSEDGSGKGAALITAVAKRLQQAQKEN
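Material – in-house recombinant HK5 (HKDC1) enzyme · Quantity – HKDC1 at 5 µg/mL · Buffer or medium – pH 8.0 Tris buffer with 10 mM MgCl2 · Reagent – glucose with 1 mM ATP · Dosing – single 20 µM dose · Times – reaction time 90 min, room temperature, protected from light · Technique – resorufin fluorescence at 613 nm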
SUMO1 PPI mod = SUMO1-SIM interaction modulation | P63165 | SUMO1 binding to a labelled peptide, TR-FRET, 1 h | inhibition, % at 20 µM | 360,000 tested, 0.33% active; in the data active means inhibition above about 37%
Scp1 confirm = Scp-1 (human) inhibition, single-dose confirmed | shares compounds with Scp1 inh | recombinant SCP-1 catalytic domain, phosphate release, malachite green absorbance | inhibition, % at 20 µM | 2,500 tested, 61% active | AID 540281;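 active means inhibition of at least 30% at 20 µM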;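 further: plate controls were DMSO with enzyme for no effect and buffer wells lacking enzyme for full effect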
MG interference = colorimetric interference in Scp-1 counter-screen. shares compounds with Scp1 inh. Colorimetric interference counterscreen, malachite green absorbance 630 nm. apparent inhibition (interference), % at 20 µM. 2,500 tested, under 10 active. AID 540313;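 active means inhibition of at least 30% at 20 µM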;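 further: compounds added after enzyme reaction finished so only phosphate colour detection is probed; plate controls were DMSO wells with completed Scp-1 reaction for no effect and substrate wells lacking enzyme for full effect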
Scp-1 Tm shift = binds human Scp-1, shifting its melting temperature. shares compounds with Scp1 inh. Recombinant SCP1, Sypro Orange thermal shift Tm. 1,500 tested, 25% active. thermal shift relative to vanadate control, % at 40 µM;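 active means substances whose mean melting-temperature shift, as a percentage of the reference inhibitor's shift, reaches about 5.3%, limit read from the data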;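 further: 0% = Tm of DMSO wells and 100% = Tm with sodium orthovanadate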
HKDC1 act conf = confirmation of human HKDC1 activators. shares compounds with HKDC1 inhibitor. recombinant HKDC1, G6PDH/diaphorase resazurin fluorescence; stronger effect = lower value. inhibition, % at 20 µM. 740 tested, 14% active. AID 504708;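 active means inhibition at or below a set negative limit, negative inhibition meaning the enzyme was activated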
Beacon interf DR = beacon fluorescence artifact, dose response counter-screen; shares compounds with DNMT1 inh; molecular beacon fluorescence, spectral interference counter-screen; IC50, µM; 200 tested, under 10 active; AID 602382
DNMT1 inh conf = DNMT1 inhibition confirmation, single concentration | shares compounds with DNMT1 inh | DNMT1 molecular beacon HinP1I cleavage, fluorescence | inhibition, % at 10 µM | 2,300 tested, 8% active | AID 602385;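 active means average inhibition of at least 30% in the single-concentration confirmation test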
DNMT1 interf = counter-screen for DNMT1 inhibitors: spectral interference | DNMT1 molecular beacon spectral interference counterscreen, fluorescence 485/520 | 2,300 tested, 1% active | shares compounds with DNMT1 inh | activation (fluorescence interference), % at 10 µM;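 active means activation of at least 30% at 10 µM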;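 further: DNMT1 catalytic domain with a HinP1I cleavage step and a FAM/dabcyl DNA beacon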
STEP conf = confirmation of human STEP phosphatase inhibitors. shares compounds with STEP inh. recombinant STEP, OMFP fluorogenic substrate, fluorescence. inhibition, % at 20 µM. 520 tested, 32% active. AID 623866;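 further: 0% = enzyme with substrate plus DMSO and 100% = substrate without enzyme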
An asterisk follows results filed as active; · = no result given. Sampled rows, rich in hits. Any-hit rate of the full collection: about 1.8%. Unless noted, how the calls were made is not given here.

SMILES	DNMT1 inh	STEP inh	LMPTP block	Scp1 inh	HKDC1 inhibitor	SUMO1 PPI mod	Scp1 confirm	MG interference	Scp-1 Tm shift	STEP conf	others
O=C(N/N=C/c1ccoc1)c1cc(O)cc(O)c1	93*	61*	35	63*	11	43*	58*	-16	4	98*	Beacon interf DR=>99;DNMT1 inh conf=21;DNMT1 interf=-5
O=C(Nc1cccc(NC(=O)c2cccs2)c1)c1ccc(Br)o1	-1	1	0	-6	-1	4	·	·	·	·
COc1ccc(/C=N/N=C2/NC(=O)C(CC(=O)O)S2)cc1OCc1ccc(Cl)cc1Cl (stereo not drawn)	7	80*	4	66*	5	17	79*	-7	-10	35*
Cc1ccc(N(CC(=O)Nc2ccc3c(c2)OCCO3)S(C)(=O)=O)cc1	-1	2	0	-4	-14	8	·	·	·	·
COc1ccc(CCNC(=S)NNC(=O)c2c(Br)c(C)nn2C)cc1OC	-1	0	-2	-2	-2	9	·	·	·	·
Cc1cc(C(=O)N/N=C/c2ccc(-c3ccc([N+](=O)[O-])cc3Cl)o2)n[nH]1	-4	94*	69*	56*	19	68*	68*	-21	8.7*	34*
COc1ccc(S(=O)(=O)Nc2ccc3c(c2)C(=O)N([C@H](C)CO)C[C@H](C)[C@@H](CN(C)S(=O)(=O)c2ccccc2)O3)cc1	2	-1	0	-6	-3	3	·	·	·	·
O=C(N/N=C/C=C/c1ccc([N+](=O)[O-])cc1)c1cccs1	97*	96*	87*	101*	14	-4	91*	-6	6.4*	-5	DNMT1 inh conf=11;DNMT1 interf=1
Cc1ccc(NC(=O)CN2C(=O)S/C(=C\c3cccn3-c3cccc(C(=O)O)c3)C2=O)cc1C	30	42*	46	79*	-1	-4	80*	-7	11*	3
Cc1ccc(-c2nnc(-c3ccc(NC(=O)Cc4cccs4)cc3)o2)cc1	49	4	4	37	8	-1	·	·	·	·	DNMT1 inh conf=7;DNMT1 interf=-1
O=C(N/N=C/c1ccc(O)c2ncccc12)c1cccc(Br)c1	-11	5	7	-13	-36	-1	·	·	·	·	HKDC1 act conf=-18
CCCOc1ccc(CNC(=O)Cc2cccs2)cc1	-1	0	2	-13	-6	0	·	·	·	·
COc1ccc(-n2nc(C(=O)NCC(=O)Nc3ccccn3)c3ccccc3c2=O)cc1Cl	16	48*	15	63*	0	4	43*	-9	-5	32*
O=C(NC1CCCCC1)C(c1ccnc2ccccc12)N1CCc2ccccc2C1 (stereo not drawn)	-21	-2	0	·	·	-13	·	·	·	·
COc1ccc(-c2csc(NC(=O)CSCc3c(C)noc3C)n2)cc1OC	-2	-2	2	9	35	2	·	·	·	·	HKDC1 act conf=-33
COc1ccc(C2CC(=O)C=C(NCc3ccc4c(c3)OCO4)C2)cc1 (stereo not drawn)	0	-4	0	1	-3	4	·	·	·	·
COc1cccc(Nc2c(Nc3cccc(OC)c3)c(=O)c2=O)c1	67*	97*	78*	92*	5	16	68*	-11	2	23
CCCCC(=O)N(C)c1c(C)nc2ccc(C(=O)N3CCN(S(=O)(=O)CC)CC3)cn12	-1	2	-5	·	·	-2	·	·	·	·
O=C(O)C(C(=O)/C=C/c1ccco1)=C1SCCS1	96*	10	10	55*	5	25	63*	-2	3	·	DNMT1 inh conf=4;DNMT1 interf=0
Cn1c2ccccc2c(=O)c2c(=O)n(C3CCCCCC3)c(C3CCCCC3)nc21	68*	60*	12	97*	35	-7	18	6	·	7	HKDC1 act conf=2;DNMT1 inh conf=1;DNMT1 interf=-5
Cc1cccn2c(=O)c3cc(C(N)=S)c(=N)n(CCCN4CCOCC4)c3nc12	-4	9	28	-3	-54	-9	·	·	·	·	HKDC1 act conf=-13
O=C(N/N=C/c1cccc([N+](=O)[O-])c1)c1cccc(Br)c1	-2	-3	0	-7	-4	4	·	·	·	·
COc1ccc(NC(=O)NNC(=O)c2ccc(-c3ccccc3)cc2)cc1	48	40*	29	88*	0	15	46*	-14	-15	21
CCc1cc(CNC(=O)c2ccc(OC3CCN(CCc4ccccc4)CC3)cc2)on1	21	92*	12	74*	-2	4	65*	5	-3	-7
O=C(CCc1ccccc1)NNC(=O)c1ccc(NC(=O)c2ccccc2)cc1	29	42*	61*	57*	-4	0	74*	-14	-16	95*
CCCc1nc2oc3c(NCc4ccccn4)ncnc3c2c2c1COC(C)(C)C2	-2	0	-1	-4	34	0	·	·	·	·	HKDC1 act conf=23
CCOC(=O)c1sc2nc3c(SCC(=O)O)cc(C(=O)c4ccccc4O)cn3c(=O)c2c1C	186*	98*	93*	53*	6	102*	59*	-7	7.5*	98*	Beacon interf DR=>99;DNMT1 inh conf=60*;DNMT1 interf=-2
Cc1oc2c(c1C(=O)O)C(=O)c1ccccc1C2=O	-10	7	-1	-10	14	-13	·	·	·	·
NC(=O)COc1ccc(/C=N\NC(=O)c2ccc(-c3ccccc3)cc2)cc1	41	85*	38	86*	2	1	56*	-10	-32	2
